Test results published in PubChem BioAssay.
Active and inactive are the calls of the source.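 Rule for the calls, unless noted: active = NADPH fluorescence slope more negative than the mean of all samples by about 3 SD, 99.7% confidence; inactive = the rest.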

Experiments:
[1] = inhibitors of TNFa-induced NFkB p65 translocation, primary screen, imaging, HUVEC, MLSMR starter and 10KST1 sets (AID 438;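 active = inhibition above 20% together with a positive visual image hit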;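 note: compound added about 3h40 before a 20 min TNFalpha stimulation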;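 for inhibition: signal is the nuclear over cytoplasmic p65 intensity ratio per well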); details: HUVEC TNFa-induced p65 nuclear translocation; cell count: measured here: nuclei count (cytotoxicity indicator), at 2.08 µM; inhibition: at 2 µM, stronger effect = higher value, 0% TNFa-plus-vehicle, 100% no-TNFa wells
[2] = inhibitors of E-selectin induction by TNFa, primary screen, imaging, HUVEC, immunofluorescence, MLSMR starter and 10KST1 sets (AID 487;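 active = visually confirmed hit in the image check and inhibition above 20%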;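 for inhibition: signal is fraction of cell area covered by stained E-selectin grains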;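 for nuclei count: 100% = median nuclei count of all wells on the same plate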); details: HUVEC TNFalpha-induced E-selectin immunofluorescence imaging, at 2 µM; inhibition: stronger effect = higher value; nuclei count: measured here: cell number, toxicity
[3] = DUSP6 inhibitors restoring Erk phosphorylation by chemical complementation, primary imaging in DUSP6-transfected HeLa (AID 609;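 active = compounds giving at least 50% inhibition in the cell-based MKP-3 phosphatase rescue imaging test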;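 for inhibition: phospho-Erk level distribution per well compared with pooled transfected vehicle control wells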); details: HeLa MKP-3 transfected, phospho-Erk imaging KS statistic, at 10 µM, cells stimulated with TPA for 15 min
[4] = molecular target: Dual specificity protein phosphatase 6 (Homo sapiens) (UniProt Q16828); assay: as above; details: HeLa MKP-3 transfected, phospho-Erk imaging KS statistic; at 10 µM; stronger effect = higher value; cells stimulated with TPA for 15 min
Dual specificity protein phosphatase 6 (Homo sapiens), sequence (Q16828 whole entry, looked up): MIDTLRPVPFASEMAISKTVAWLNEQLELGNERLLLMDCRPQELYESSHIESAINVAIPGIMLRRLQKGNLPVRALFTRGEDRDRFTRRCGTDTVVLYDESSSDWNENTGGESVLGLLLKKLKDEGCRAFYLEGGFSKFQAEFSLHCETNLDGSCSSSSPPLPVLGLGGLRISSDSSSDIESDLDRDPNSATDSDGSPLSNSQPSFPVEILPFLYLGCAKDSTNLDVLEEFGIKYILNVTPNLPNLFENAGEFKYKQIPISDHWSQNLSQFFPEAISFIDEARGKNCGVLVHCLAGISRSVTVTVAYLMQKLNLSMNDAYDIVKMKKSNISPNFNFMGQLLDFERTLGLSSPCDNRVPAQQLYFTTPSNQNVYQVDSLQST

[5] = molecular target: Voltage-gated potassium channel subunit beta-2 (Rattus norvegicus) (UniProt P62483); assay: KvBeta enzyme negative modulators, primary screen, biochemical, NADPH fluorescence (AID 622;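 active = fluorescence slope higher than the sample average by over 3 SD, cut at about -0.22 in these data, passing the limit was not always enough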;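 note: slope of raw intensity against log time taken from 70 to 1610 s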); details: recombinant KvBeta, 4-cyanobenzaldehyde reduction, at 10 µM, stronger effect = higher value
Voltage-gated potassium channel subunit beta-2 (Rattus norvegicus), sequence (P62483 whole entry, looked up): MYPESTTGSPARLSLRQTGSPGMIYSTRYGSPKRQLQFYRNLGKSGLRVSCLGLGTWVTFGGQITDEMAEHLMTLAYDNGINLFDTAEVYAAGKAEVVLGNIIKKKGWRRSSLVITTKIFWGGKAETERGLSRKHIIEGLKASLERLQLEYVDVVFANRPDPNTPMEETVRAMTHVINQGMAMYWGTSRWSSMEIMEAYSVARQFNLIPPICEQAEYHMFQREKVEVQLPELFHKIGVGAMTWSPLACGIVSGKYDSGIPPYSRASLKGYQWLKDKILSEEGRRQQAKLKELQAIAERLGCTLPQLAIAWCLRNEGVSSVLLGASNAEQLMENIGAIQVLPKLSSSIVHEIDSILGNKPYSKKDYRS

[6] = molecular target: Voltage-gated potassium channel subunit beta-2 (Rattus norvegicus) (UniProt P62483); assay: KvBeta positive modulators, primary screen, biochemical, NADPH fluorescence (AID 623); details: Recombinant KvBeta, NADPH fluorescence decrease slope, 10 min; at 10 µM; stronger effect = lower value;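 note: fluorescence intensity change per second fitted from 20 to 320 s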
[7] = molecular target: Alpha-2C adrenergic receptor (Homo sapiens) (UniProt P18825); assay: modulators of alpha2C/GIRK thallium flux, primary screen, cell-based, HEK293 alpha2C/GIRK1/2 (AID 624;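 active = fluorescence slope after compound addition differing from the mean of all screened samples at 99.7% confidence, in either direction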;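 note: slope of fluorescence ratio to pre-addition baseline per second over 15 to 24 s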); details: thallium flux BTC fluorescence, at 10 µM, actives lie on both sides
Alpha-2C adrenergic receptor (Homo sapiens), sequence (P18825 whole entry, looked up): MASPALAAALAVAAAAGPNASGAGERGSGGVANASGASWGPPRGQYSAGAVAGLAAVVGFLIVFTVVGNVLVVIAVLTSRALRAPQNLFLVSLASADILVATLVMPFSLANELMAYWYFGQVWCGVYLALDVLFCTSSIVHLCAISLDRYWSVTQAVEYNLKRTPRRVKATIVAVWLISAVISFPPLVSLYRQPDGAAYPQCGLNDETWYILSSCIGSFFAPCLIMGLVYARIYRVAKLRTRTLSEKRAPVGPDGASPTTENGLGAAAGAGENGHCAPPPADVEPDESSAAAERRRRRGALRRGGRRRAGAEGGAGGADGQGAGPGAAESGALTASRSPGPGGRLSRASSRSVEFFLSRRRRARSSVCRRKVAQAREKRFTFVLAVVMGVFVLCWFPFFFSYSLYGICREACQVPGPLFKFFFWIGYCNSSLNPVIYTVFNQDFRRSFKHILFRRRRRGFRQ

[8] = inhibitors of larval lipid processing in zebrafish, primary screen, whole organism, PED6 fluorescence, gall bladder and intestine (AID 686;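 active = a full or partial loss of lipid-probe fluorescence in the fish gall bladder, intestine or both, judged by eye; inactive = no fluorescence loss, or compound toxic to the fish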;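 note: larvae 5 to 7 days old with five fish per well; signal comes from phospholipase A2 cleavage of quenched PED6 carried via bile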); details: Zebrafish larvae PED6 lipid processing, fluorescence scoring; screened at 20 µM (by protocol)
How it was run: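 Incubation: overnight exposure of larvae to compound plus PED6 / Test system: live zebrafish larvae aged 5-7 days, whole organism / Amount: 5 larvae per well / Read-out basis: visual per-well fluorescence inhibition score / Signal: visual fluorescence microscopy scoring of gall bladder, gut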

[9] = inhibitors of Chlamydomonas gravitaxis, primary screen, whole organism, Chlamydomonas reinhardtii, WT vs cilia-less mutant, absorbance, 96-well (AID 463189;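 active = inhibition at or above 50% relative to wild type and mutant plate controls; inactive = inhibition below 50%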;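 note: 0% = wild type cc124 cells in DMSO and 100% = ciliumless bld1 mutant cells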); details: OD600 absorbance, 2 days, at 10 µM, stronger effect = higher value
[10] = measured here: cell density z-score
[11] = measured here: nuclear c-Myc green intensity z-score
[12] = measured here: nuclear pErk red intensity z-score, stronger effect = higher value

Row | Compound | cell count [1] | inhibition [1] | inhibition [2] | nuclei count [2] | z-score [3, 10] | z-score [3, 11] | z-score [3, 12] | inhibition [4] | fluorescence slope [5] | NADPH fluorescence slope [6] | slope [7] | outcome [8] | inhibition [9]
1 | OCCCc1nc2ccccc2n1CCc1ccccc1 | 390 | -15.7% (inactive) | -395% (inactive) | 203% | 1.19 | -1.69 | -0.407 | 20.8% (inactive) | -0.421 (inactive) | -4.3e-05 (inactive) | 0.00481 (inactive) | inactive | 15.3% (inactive)
2 | Nc1nonc1-c1noc(-c2ccccc2)n1 | 480 | -3.5% (inactive) | -26.8% (inactive) | 122% | 0.154 | 1.08 | -0.0551 | 13.2% (inactive) | -0.516 (inactive) | -3.2e-05 (inactive) | 0.00533 (inactive) | inactive | 33.2% (inactive)
3 | CCOC(=O)c1[nH]c2cc3c(cc2c1NC(=O)CN1CCC(C)CC1)OCO3 | 554 | -1.1% (inactive) | -6.5% (inactive) | 155% | -0.767 | 1.52 | -0.0577 | 1.6e-07% (inactive) | -0.27 (inactive) | 6.7e-06 (inactive) | 0.00467 (inactive) | inactive | -6.78% (inactive)
4 | O=C(Nc1cccnc1)c1cccnc1 | 639 | 0.9% (inactive) | -26.7% (inactive) | 158% | -0.532 | 0.364 | -0.22 | 0.671% (inactive) | -0.534 (inactive) | -3.1e-05 (inactive) | 0.00505 (inactive) | inactive | 3.69% (inactive)
5 | CCCOc1ccc(/C(O)=C2/C(=O)C(=O)N(CCN(C)C)C2c2ccc(OC)c(OC)c2)cc1 (stereo unspecified) | 461 | -7.3% (inactive) | -136% (inactive) | 167% | -0.67 | 0.995 | 0.868 | 6.04% (inactive) | -0.411 (inactive) | -6.1e-05 (inactive) | 0.00495 (inactive) | inactive | 8% (inactive)
6 | CCCCC(C(=O)O)C(C)CC(=O)Nc1cccc(C(=O)O)c1 (stereo unspecified) | 630 | -4.4% (inactive) | -102% (inactive) | 176% | 0.159 | -1.73 | 0.323 | 18.6% (inactive) | -0.486 (inactive) | -0.000152 (inactive) | 0.00384 (inactive) | inactive | 0.959% (inactive)
7 | O=C1CCc2nc3ccccc3c(=O)n2N1 | 452 | -12.6% (inactive) | 21.9% (inactive) | 104% | -0.985 | 0.704 | -0.802 | 11.9% (inactive) | -0.488 (inactive) | -4.1e-05 (inactive) | 0.00483 (inactive) | inactive | 23.6% (inactive)
8 | ONC(=Nc1ccccc1)C(=Nc1ccccc1)NO | 348 | -0.3% (inactive) | -28.3% (inactive) | 100% | 1.37 | 1.46 | 0.663 | 17% (inactive) | -0.542 (inactive) | -6e-05 (inactive) | 0.00535 (inactive) | inactive | 25.5% (inactive)
9 | COc1ccc(C2CC(C(F)(F)F)n3ncc(C(=O)Nc4cccc(O)c4)c3N2)cc1OC (stereo unspecified) | 494 | -6.1% (inactive) | -14.4% (inactive) | 119% | -0.0495 | 0.084 | -0.887 | 1.75% (inactive) | -0.483 (inactive) | -0.00017 (inactive) | 0.0043 (inactive) | active; weak signal in gallbladder and intestine | -4.48% (inactive)
10 | COc1ccc(-c2nn3c(COc4ccccc4)nnc3s2)cc1OC | 597 | -0.7% (inactive) | 33.6% (inactive) | 96.3% | 1.18 | -0.256 | -1 | -0.674% (inactive) | -0.395 (inactive) | -6e-05 (inactive) | 0.00544 (inactive) | inactive | -1.36% (inactive)
11 | CCOC(=O)COn1c(=O)c(-c2ccco2)[n+]([O-])c2ccccc21 | 534 | 1.6% (inactive) | 3.6% (inactive) | 130% | 2.03 | 1.19 | -0.23 | 8.76% (inactive) | -0.283 (inactive) | -1.2e-05 (inactive) | 0.00422 (inactive) | inactive | 34.2% (inactive)
12 | COc1ccc2c(c1OC)C(=O)N1c3ccccc3SC21 (stereo unspecified) | 540 | -6% (inactive) | -54.8% (inactive) | 205% | -1.05 | 0.152 | 0.534 | 2.46% (inactive) | -0.361 (inactive) | 1.2e-05 (inactive) | 0.00516 (inactive) | inactive | 20.5% (inactive)
13 | CCC1(C)Cc2c(C#N)c(N)sc(=S)c2CO1 (stereo unspecified) | 505 | -3.2% (inactive) | -128% (inactive) | 140% | 0.126 | 0.287 | -0.524 | -14% (inactive) | -0.501 (inactive) | -2.4e-05 (inactive) | 0.00206 (inactive) | inactive | 28.8% (inactive)
14 | Clc1cccc(-c2nn3c(COc4ccccc4)nnc3s2)c1 | 559 | -2.3% (inactive) | -53% (inactive) | 139% | 0.34 | 0.334 | -0.356 | -9.66% (inactive) | -0.412 (inactive) | -0.000153 (inactive) | 0.00768 (inactive) | inactive | -2.6% (inactive)
15 | CC(C)Oc1ccc(/C(O)=C2/C(=O)C(=O)N(CCN3CCOCC3)C2c2ccccc2)cc1 (stereo unspecified) | 564 | 4.6% (inactive) | -21.9% (inactive) | 179% | -0.496 | -0.0457 | 0.947 | -1.12% (inactive) | -0.338 (inactive) | -1.3e-05 (inactive) | 0.0044 (inactive) | inactive | 0.719% (inactive)
16 | COc1cc(C)nc(N(C)S(=O)(=O)c2ccccc2Cl)n1 | 587 | -9% (inactive) | 26.6% (inactive) | 175% | 1.16 | 0.469 | -0.133 | 9.82% (inactive) | -0.36 (inactive) | 3.2e-06 (inactive) | 0.00436 (inactive) | inactive | -1.55% (inactive)
17 | C=C(c1ccc(OCCO)cc1)c1ccc(OCCO)cc1 | 323 | -11% (inactive) | -16.1% (inactive) | 129% | 0.426 | 0.397 | -0.652 | 1.6e-07% (inactive) | -0.405 (inactive) | -0.000129 (inactive) | 0.00576 (inactive) | inactive | 13.7% (inactive)
18 | CCn1c(SCC(=O)O)nc2sc3c(c2c1=O)CCC3 | 664 | -3.3% (inactive) | 9.9% (inactive) | 171% | -0.751 | -1.02 | -0.615 | 2.71% (inactive) | -0.405 (inactive) | -5.6e-05 (inactive) | 0.00483 (inactive) | inactive | -0.935% (inactive)
19 | c1ccc(Cc2nn[nH]n2)cc1 | 659 | -11% (inactive) | 49.2% (inactive) | 144% | -1.16 | 0.713 | 1.02 | -3.95% (inactive) | -0.426 (inactive) | -5.4e-05 (inactive) | 0.00705 (inactive) | inactive | -10.1% (inactive)
20 | C/C(=N\O)c1ccc2[nH]ccc2c1 | 578 | 0.2% (inactive) | 45.4% (inactive) | 161% | 0.0779 | 0.348 | -0.861 | -7.01% (inactive) | -0.341 (inactive) | -3.6e-05 (inactive) | 0.00435 (inactive) | inactive | -2.54% (inactive)
21 | Cc1cc(=O)oc(C)c1C(=O)N[C@@H]1CCCCNC1=O | 433 | -2.4% (inactive) | -137% (inactive) | 150% | 0.96 | -0.243 | -0.864 | -8.27% (inactive) | -0.423 (inactive) | -6.9e-05 (inactive) | 0.00507 (inactive) | inactive | -3.12% (inactive)
22 | N#CCCn1cnc2c(=S)nc[nH]c21 | 355 | -12.9% (inactive) | -142% (inactive) | 181% | 0.101 | 0.0894 | 1.37 | 1.6e-07% (inactive) | -0.438 (inactive) | -0.000132 (inactive) | 0.00509 (inactive) | inactive | -4.04% (inactive)
23 | CC(=O)Nc1cnc2ccccc2n1 | 626 | -12.5% (inactive) | 17.9% (inactive) | 160% | -0.876 | 0.21 | 0.164 | -6.06% (inactive) | -0.397 (inactive) | -5.9e-05 (inactive) | 0.00508 (inactive) | inactive; toxic | -0.95% (inactive)
24 | CCOC(=O)C1CCN(c2nc3ccccc3nc2C(C#N)C(=O)NCCc2ccccc2)CC1 (stereo unspecified) | 441 | 3.4% (inactive) | -167% (inactive) | 184% | 0.0297 | 0.625 | -0.588 | 13.2% (inactive) | -0.426 (inactive) | -6.6e-05 (inactive) | 0.00158 (inactive) | inactive | 13.3% (inactive)
25 | COc1ccccc1N1CCN(C2CCN(C(=O)c3cc(OC)c(OC)c(OC)c3)CC2)CC1 | 454 | -8.3% (inactive) | -122% (inactive) | 170% | 0.498 | -1.6 | 1.25 | -3.95% (inactive) | -0.32 (inactive) | 2.2e-05 (inactive) | 0.0055 (inactive) | inactive | -0.971% (inactive)
26 | CN=C1c2cc3c(Br)c(OC)ccc3n2CCN1C | 550 | -16.9% (inactive) | -28.8% (inactive) | 142% | 0.29 | -0.368 | 0.361 | 8.31% (inactive) | -0.493 (inactive) | -5.7e-05 (inactive) | 0.00409 (inactive) | inactive; toxic | -2.97% (inactive)
27 | O=C(Cc1cscn1)c1ccc(O)cc1O | 564 | -6% (inactive) | -143% (inactive) | 147% | 1.34 | -0.975 | -0.882 | 11.9% (inactive) | -0.544 (inactive) | -5.6e-05 (inactive) | 0.00473 (inactive) | inactive | 8.71% (inactive)
